Source: PubChem (several laboratories)
Most compounds without a hit are left out; they make up all but 1% or so of the library.
T cell modulator: T cell immune modulation candidate. 2C CD8+ T cell-vesicle binding, flow cytometry; active compounds read low. response (vesicle binding), % at 7 µM. 330,000 tested, 0.068% active. AID 2052;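 active = response, share of CD8 T cells binding vesicles, and their 90th percentile fluorescence all below set limits, cut at about 80% in these data, passing the limit was not always enough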;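 note: values below 100% mean blocked vesicle binding to the CD8+ T cells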
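incubation = binding step 1.5 h, 37 °C, antibody labelling 20 min, ice | test system = 2C mouse CD8+ T cells | read-out basis = percent CD8+ FL2 mean versus row control | controls = Peptide-free naked vesicles (low) and QL9 vesicles with 0.7% DMSO vehicle (high) | detection = flow cytometry of vesicle-bound cells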
CHOP UPR activ: apoptotic UPR (CHOP) activation; activation, % at 10 µM; CHO-CHOP luciferase reporter, luminescence; percent of tunicamycin response over DMSO baseline; 330,000 tested, 0.34% active;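 active = at 10 µM dose, activation of 40% or more, normalized to positive control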;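 note: 100% = tunicamycin at 10 µg/mL and 0% = DMSO alone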
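System: CHO CHOP reporter cells. Amount: 500 cells per well. Buffer or medium: F12 medium, 10% FBS. Compound dosing: one dose, 10 µM in 0.5% DMSO. Incubation: 6 h compound exposure at 37 °C after overnight seeding. Technique: Steady-Glo luciferase luminescence. Benchmarks: tunicamycin and DMSO controls.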
XBP1 UPR activ: activators of adaptive arm of unfolded protein response (XBP1); CHO-XBP1 luciferase reporter, IRE1-XBP1 UPR activation, luminescence; percent of tunicamycin response, DMSO as zero; activation, % at 20 µM; 330,000 tested, 0.33% active;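 active = versus positive control, 20 µM dose yields 30% or more activation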;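 note: 100% = tunicamycin at 10 µg/mL and 0% = DMSO only wells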
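Signal: luciferase luminescence; Assay system: CHO-XBP1 luciferase reporter cells; Amount: one thousand reporter cells per well; Dosing: 20 µM single concentration, DMSO 1%; Benchmarks: high control tunicamycin 10 µg/mL final, low control DMSO vehicle only; Schedule: 6 h compound exposure at 37 °C, 5% CO2; Evaluation: percent activation relative to tunicamycin reference.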
Beta2AR agonist: activates human beta-2 adrenergic receptor causing internalization. Am2.2-beta2AR cells, FAP receptor internalization, flow cytometry. 340,000 tested, 0.43% active. P07550. response, % (concentration not given with the values);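 active = response above a set limit, near 3 SD of response in nonfluorescent compounds, cut at about 42% in these data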
Target sequence (P07550 whole entry, looked up): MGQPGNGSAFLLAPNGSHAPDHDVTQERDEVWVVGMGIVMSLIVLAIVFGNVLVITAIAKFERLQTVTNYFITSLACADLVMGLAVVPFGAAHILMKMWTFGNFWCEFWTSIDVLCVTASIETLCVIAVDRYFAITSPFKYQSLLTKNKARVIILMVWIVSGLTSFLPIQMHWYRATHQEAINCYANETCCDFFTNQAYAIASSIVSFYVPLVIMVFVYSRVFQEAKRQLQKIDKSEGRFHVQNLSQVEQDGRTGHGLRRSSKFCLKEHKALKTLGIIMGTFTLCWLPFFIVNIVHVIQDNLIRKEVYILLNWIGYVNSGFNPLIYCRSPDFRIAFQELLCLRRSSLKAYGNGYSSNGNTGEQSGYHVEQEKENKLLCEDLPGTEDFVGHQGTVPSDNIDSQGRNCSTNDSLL
UPR CHOP confirm: confirmation of apoptotic unfolded protein response (CHOP) activators; AID 463112; 1,000 tested, 64% active; shares compounds with CHOP UPR activ; activation, % at 10 µM; CHO-CHOP cells, CHOP-luciferase reporter luminescence; percent of tunicamycin response, DMSO as zero; in the data active = activation above about 33%;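 note: 0% = DMSO wells and 100% = tunicamycin 10 µg/mL wells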
An asterisk follows results filed as active; i = inactive; . = not tested or not shown.

SMILES	T cell modulator	CHOP UPR activ	XBP1 UPR activ	Beta2AR agonist	UPR CHOP confirm
CCS(=O)(=O)Nc1cccc(C(=O)O)c1	259.6	0.8	-0.5	.	.
Cc1cc2c3c(c1)C1(SCC(=O)N1c1ccc(F)cc1)C(=O)N3C(C)(C)CC2C (stereo unspecified)	567.6	-1.2	-1.1	3.6	.
Cc1cc(C)nc(S/C=C/C(=O)c2ccccc2F)n1	477.9	73.2*	0.1	29.7	8.0
CCOC(=O)c1cnc(-n2nc(C)cc2C)nc1NC1CCCC1	623.2	64.3*	18.9	-5.0	20.3
OCc1cn(-c2ccccc2)nc1-c1ccc(-c2nn(-c3ccccc3)cc2CO)cc1	279.5	14.6	7.9	13.0	.
CCSC1(SCC)N=C(N)C2(C#N)C(c3ccc(F)cc3)C12C#N (stereo unspecified)	277.5	61.0*	0.2	24.6	124.0*
CSc1ccccc1OCc1cc(C(=O)NC2CCc3ccccc32)no1 (stereo unspecified)	848.3	-2.3	-2.2	2.5	.
O=C(COc1ccc(/C=N/NC(=O)c2cc3ccccc3o2)cc1Cl)Nc1ccccc1	615.3	50.7*	6.9	8.2	-3.2
Cc1cc(C(=O)CCl)c(C)n1CCc1ccc(Cl)cc1	643.0	234.4*	1.6	19.2	206.8*
CCOC(=O)c1c(C)oc2c1cc(O)c1ccccc12	498.8	4.7	4.3	-4.6	.
Cn1c(=NC(=O)CCl)sc2ccccc21	234.0	41.1*	-1.9	-1.1	22.7
Oc1ccc(-c2cn3c(n2)SCC3)cc1O	446.9	51.6*	0.0	5.5	2.4
CCCCOc1ccc2ccccc2c1C=O	213.1	4.6	2.8	1.5	.
CCOC(=O)CC(NC(=O)c1cc2cccc(OC)c2oc1=O)c1ccc(OC)cc1 (stereo unspecified)	241.4	3.7	0.8	3.1	.
CCOC(=O)C1(Cc2ccccc2)CCCN(C2CCN(C(C)=O)CC2)C1 (stereo unspecified)	136.6	-1.0	-1.3	-11.6	.
Cc1ccc(N=Nc2c(C)[nH]n(C(N)=S)c2=O)cc1	295.4	4.3	2.0	-3.7	.
S=c1[nH]nc(-c2cc(-c3ccccc3)n[nH]2)n1/N=C/C(Br)=C/c1ccccc1	436.9	109.5*	12.2	9.2	130.3*
CN(C)c1ccc(N=Cc2cccn2C)cc1	288.8	5.2	-8.3	1.1	.
O=C(O)CC1NC(=S)N(c2ccccc2)C1=O (stereo unspecified)	171.5	-0.7	-1.7	7.1	.
COc1cccc(N2CCN(S(=O)(=O)c3c(C)[nH]c(C)c3C(=O)N3CCCC3)CC2)c1	294.2	-1.4	-1.2	0.4	.
COc1ccc(OCC(O)Cn2c(=N)n(Cc3ccccc3)c3ccccc32)cc1 (stereo unspecified)	462.0	0.3	1.4	15.9	.
O=C(Nc1cccc(-c2nc3ccccc3s2)c1)c1cc(-n2cnnc2)ccc1Cl	284.4	7.7	12.8	4.2	.
O=C1C(CSCc2ccccc2)NC(=S)N1c1ccccc1 (stereo unspecified)	i	52.1*	0.6	8.6	34.4*
Cc1cc(C(=O)CCl)c(C)n1CCc1ccc(F)cc1	465.6	178.9*	8.2	-6.6	195.1*
Cc1cc(-n2c(C)cc(C(=O)CCl)c2C)no1	329.1	171.2*	0.5	65.1*	262.6*
SMILES	T cell modulator	CHOP UPR activ	XBP1 UPR activ	Beta2AR agonist	UPR CHOP confirm
COc1cccc(C(=O)Oc2c(CN3CCOCC3)cc(Cl)c3cccnc23)c1	640.9	80.4*	19.3	-4.3	28.3
COc1cccc(Cl)c1NC(=O)N1CCN(c2cc(C)nc3ccccc23)CC1	216.3	-2.1	-3.9	12.1	.
Cn1c(SCC(=O)Nc2ccc(N3CCOCC3)c(Cl)c2)nnc1C(O)c1ccccc1 (stereo unspecified)	375.7	43.3*	0.4	-0.4	-0.9
O=c1c2ccccc2[nH]c(=S)n1Cc1ccc2c(c1)OCO2	187.0	2.4	4.6	-11.4	.
CCc1ccc2c(c1)C(c1ccc(N3CCOCC3)cc1)=NNC(c1ccncc1)=N2	368.7	-0.8	-0.2	3.1	.
CCC(NC(=O)c1cc(COc2cc(C)c(Cl)c(C)c2)on1)c1ccncc1 (stereo unspecified)	374.4	4.1	-9.8	-2.1	.
CC1(C)CC(=O)C2=C(C1)N(N1CCOCC1)C(N)=C(C#N)C2c1cccnc1 (stereo unspecified)	0.0	-1.0	3.7	12.0	.
N#Cc1c(N)c(C(=O)c2ccccc2)n2c1CCC2	318.2	54.0*	0.6	-3.0	3.6
COc1ccccc1NC(=O)c1cnc(SCC(=O)NCC2CCCO2)n(C)c1=O (stereo unspecified)	296.2	57.4*	-1.7	4.8	33.9*
Cc1cccc(OCC(=O)NCCNC(=O)c2cnccn2)c1	156.4	-0.7	-3.1	7.1	.
COc1ccc(NC(=O)/C=C/c2ccc3c(c2)OCO3)cc1	313.4	5.1	4.1	4.5	.
CN(C)Cc1c(O)ccc2c1O/C(=C\C=C\c1ccccc1)C2=O	216.0	96.5*	-3.5	25.9	-0.5
Cc1ccc(Nc2nc(-c3ccc(O)c(O)c3)cs2)nc1	.	215.9*	8.8	.	164.1*
O=C(Nc1nc2c(F)cc(F)cc2s1)c1ccccn1	242.1	83.3*	-2.1	13.8	186.5*
CCOc1ccc(-n2c(SCC(=O)N3CCc4ccccc43)nnc2-c2c[nH]c3ccccc23)cc1	491.5	-0.9	-2.1	-4.0	.
CCOc1c(Br)cc(CNc2ccc3c(c2)OCCO3)cc1OC	413.9	-4.1	-5.1	14.3	.
O=C(Oc1c(CN2CCOCC2)cc(Cl)c2cccnc12)c1ccc(F)cc1	410.2	40.3*	19.9	-12.4	40.4*
CCN1CCN(Cc2c(O)ccc3c2O/C(=C\C=C\c2ccccc2)C3=O)CC1	250.7	153.6*	-1.9	3.0	0.8
Cc1nc([N+](=O)[O-])c(Br)n1CC(=O)c1ccc(Cl)cc1	744.0	57.6*	-5.7	24.6	59.7*
CNC(=S)N(CCc1c(C)[nH]c2ccc(C)cc12)Cc1ccc(OC)c(OC)c1	i	-1.1	-3.2	2.8	.
CCOc1ccc(NC(=O)/C=C/c2ccc(OC)cc2)c([N+](=O)[O-])c1	312.4	-1.3	3.4	-18.0	.
O=C1C=CC(=O)C(C2=C3C(=O)N(CCc4ccccc4)CC(=O)N3CCC2)=C1	68.0	131.2*	-2.8	.	49.4*
CCn1c(O)c(C2=c3ccccc3=NC2=O)c2cc(Br)ccc21	172.3	110.8*	-7.1	.	83.3*
CC1=CC(=O)C=C(C)C1=NOC(=O)c1cccc([N+](=O)[O-])c1	338.6	45.9*	0.8	0.1	4.8
Cc1ccc2nc(Cl)c3nnnn3c2c1	252.6	139.2*	-7.3	87.2*	-6.5
O=C(/C=C\c1ccccc1[N+](=O)[O-])Nc1ccccc1	154.9	4.7	4.1	-1.2	.
CC(C)c1ccc(NC(=O)C2CCCCN2S(=O)(=O)c2ccccc2)cc1 (stereo unspecified)	189.2	-1.1	1.1	4.9	.
